Measurements published in ChEMBL document CHEMBL1157419, “Bioactive isocoumarins isolated from the endophytic fungus Microdochium bolleyi” (2008).

Assays:
[1] = test system: Escherichia coli; test: Antimicrobial activity against Escherichia coli by agar diffusion method; type: functional
In short: (§1)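 Test substance dissolved in acetone at 1 mg/mL, and 50 µL (50 µg) applied to a sterile 9 mm filter disk. Disk placed on NB agar, then sprayed with a suspension of the test bacterium (E. coli Gram-negative; B. megaterium Gram-positive). Acetone run as a solvent control.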

[2] = test system: Priestia megaterium; test: Antimicrobial activity against Bacillus megaterium by agar diffusion method; type: functional; in short: as §1
[3] = test system: Microbotryum violaceum; test: Antimicrobial activity against Microbotryum violaceum by agar diffusion method; type: functional
In short: (§2)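 Test substance dissolved in acetone at 1 mg/mL, and 50 µL (50 µg) pipetted onto a sterile 9 mm filter disk. Disk laid on MPY agar, then sprayed with a suspension of the fungus M. violaceum or the alga C. fusca. Acetone tested as a solvent control.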

[4] = test system: [Chlorella] fusca; test: Antimicrobial activity against Chlorella fusca by agar diffusion method; type: functional, Scenedesmus fuscus; in short: as §2

Row | Compound | inhibition zone (IZ) [1] | inhibition zone (IZ) [2] | inhibition zone (IZ) [3] | inhibition zone (IZ) [4] | inhibition zone (IZ) ([4]; Scenedesmus fuscus)
1 | CCC[C@H]1C[C@H]2OC(=O)c3c(cc(OC)c(OC)c3O)[C@H]2O1 [MONOCERIN] | 10 mm | 6 mm | 23 mm | 8 mm | 
2 | COc1cc2c(c(O)c1OC)C(=O)O[C@@H]1C[C@H](C[C@@H](C)O)O[C@H]21 | 0 mm | 0 mm | 7 mm | 6 mm | 
3 | COc1cc2c(c(O)c1OC)C(=O)O[C@@H]1C[C@H](C[C@H](C)O)O[C@H]21 | 8 mm | 6 mm | 9 mm | 10 mm | 
4 | CN(C)[C@@H]1C(O)=C(C(N)=O)C(=O)[C@@]2(O)C(O)=C3C(=O)c4c(O)cccc4[C@@](C)(O)[C@H]3C[C@@H]12 [TETRACYCLINE] | 18 mm | 18 mm | 10 mm | 0 mm | 
5 | CCC[C@@H](O)C[C@H]1OC(=O)c2c(cc(OC)c(OC)c2O)[C@H]1O | 10 mm | 7 mm | 9 mm | 10 mm | 
6 | NYSTATIN | 0 mm | 0 mm | 0 mm |  | 20 mm
7 | C[C@@H]1C[C@@H]([C@H](O)CC2CC(=O)NC(=O)C2)C(=O)[C@@H](C)C1 [CYCLOHEXIMIDE] | 0 mm | 0 mm | 35 mm | 50 mm | 
